≈ marks a conversion by molar mass, not a printed value. Where “and” joins values, the source holds several entries; their conditions need not be identical. Equal entries are not always repeated. Calls of active or inactive are those of the source. The rule behind the calls is not given here.
test system: not listed separately; experiment: Antioxidant activity assessed as ABTS radical scavenging activity measured after 1 hr by UV-vis spectrophotometric method; assay type: functional; conditions: not given
Outline: (§1)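 ABTS cation-radical decolorization was read spectrophotometrically as the fall in absorbance after 1 h. Trolox was the reference. TEAC was taken as the ratio of concentration-response slopes, test/Trolox, and IC50 was also derived. Data are mean ± SEM, n = 3.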

Q: For `Cc1c(C)c2c(c(C)c1O)CCC(C)(C(=O)O)O2` (centres undefined) [TROLOX], which IC50 is on record?
A: Its IC50 is 20.1 µM.

test system: Trichophyton tonsurans; experiment: Antifungal activity against Trichophyton tonsurans; assay type: functional; conditions: not given

Q: With `CCC(C)n1ncn(-c2ccc(N3CCN(c4ccc(OCC5COC(Cn6cncn6)(c6ccc(Cl)cc6Cl)O5)cc4)CC3)cc2)c1=O` (centres undefined) [ITRACONAZOLE] as the compound, how does the MIC read?
A: The MIC was 0.19 µg/mL (≈ 0.269 µM).

Q: With `OC(Cn1cncn1)(Cn1cncn1)c1ccc(F)cc1F` [FLUCONAZOLE] as the compound, how does the MIC read?
A: Its MIC is over 100 µg/mL.

test system: Rattus norvegicus; experiment: Antiinflammatory activity in rat model of carrageenan-induced paw edema assessed as inhibition of hind paw swelling at 15 mg/kg, ip measured after 5 hrs; assay type: functional, organism-based; conditions: not given

Q: For `Nc1c(C(F)(F)F)n[nH]c1-c1ccccc1`, which Activity is on record?
A: The Activity was “Active”.

Q: Which Activity does the source give for `Nc1c(C(F)(F)F)n[nH]c1-c1cccs1` here?
A: Its Activity is “Active”.

Q: Which Activity does the source give for `Cn1nc(C(F)(F)F)c(N)c1-c1ccco1` here?
A: Its Activity is “Active”.

test system: Rattus norvegicus; experiment: Antiinflammatory activity in rat model of carrageenan-induced paw edema assessed as inhibition of hind paw swelling at 15 mg/kg, ip measured after 1 hr relative to control; assay type: functional; conditions: not given

Q: With `Cc1c(N(C)CS(=O)(=O)O)c(=O)n(-c2ccccc2)n1C` [METAMIZOLE] as the compound, how does the inhibition read?
A: Its inhibition is “inactive”.

test system: Rattus norvegicus; experiment: Antiinflammatory activity in rat model of carrageenan-induced paw edema assessed as inhibition of hind paw swelling at 15 mg/kg, ip measured after 3 hrs relative to control; assay type: functional; conditions: not given

Q: With `Nc1c(C(F)(F)F)n[nH]c1-c1ccccc1` as the compound, how does the inhibition read?
A: Its inhibition is “inactive”.

Q: With `Cc1c(N(C)CS(=O)(=O)O)c(=O)n(-c2ccccc2)n1C` [METAMIZOLE] as the compound, how does the inhibition read?
A: Its inhibition is “inactive”.

test system: Trichophyton interdigitale; experiment: Antifungal activity against Trichophyton mentagrophytes var. interdigitale; assay type: functional; conditions: not given

Q: With `CCC(C)n1ncn(-c2ccc(N3CCN(c4ccc(OCC5COC(Cn6cncn6)(c6ccc(Cl)cc6Cl)O5)cc4)CC3)cc2)c1=O` (centres undefined) [ITRACONAZOLE] as the compound, how does the MIC read?
A: The MIC was 0.095 µg/mL (≈ 0.135 µM).

Q: With `OC(Cn1cncn1)(Cn1cncn1)c1ccc(F)cc1F` [FLUCONAZOLE] as the compound, how does the MIC read?
A: The MIC was over 100 µg/mL.

test system: Epidermophyton floccosum; experiment: Antifungal activity against Epidermophyton floccosum; assay type: functional; conditions: not given

Q: Which MIC does the source give for `CCC(C)n1ncn(-c2ccc(N3CCN(c4ccc(OCC5COC(Cn6cncn6)(c6ccc(Cl)cc6Cl)O5)cc4)CC3)cc2)c1=O` (centres undefined) [ITRACONAZOLE] here?
A: Its MIC is 0.19 µg/mL (≈ 0.269 µM).

test system: Rattus norvegicus; experiment: Analgesic activity in rat assessed as prolongation of latency period at 15 mg/kg, ip measured after 1 hr by hot-plate test relative to control; assay type: functional; conditions: not given
Outline: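 Hot-plate test in rats. Compounds were given by intraperitoneal injection. Latency was read at 1 h and, for some compounds, also at 2 h after dosing. Results are expressed as % prolongation of the latent period versus vehicle-treated control. Significance was given as p-values.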

Q: Which Activity does the source give for `Cc1c(N(C)CS(=O)(=O)O)c(=O)n(-c2ccccc2)n1C` [METAMIZOLE] here?
A: The Activity was 59.8%.

test system: Trichophyton rubrum; experiment: Antifungal activity against Trichophyton rubrum; assay type: functional; conditions: not given

Q: Which MIC does the source give for `CCC(C)n1ncn(-c2ccc(N3CCN(c4ccc(OCC5COC(Cn6cncn6)(c6ccc(Cl)cc6Cl)O5)cc4)CC3)cc2)c1=O` (centres undefined) [ITRACONAZOLE] here?
A: The MIC was 0.06 µg/mL (≈ 0.085 µM).

Q: Which MIC does the source give for `OC(Cn1cncn1)(Cn1cncn1)c1ccc(F)cc1F` [FLUCONAZOLE] here?
A: Its MIC is 6.25 µg/mL (≈ 20.4 µM).

test system: Microsporum canis; experiment: Antifungal activity against Microsporum canis; assay type: functional; conditions: not given

Q: For `CCC(C)n1ncn(-c2ccc(N3CCN(c4ccc(OCC5COC(Cn6cncn6)(c6ccc(Cl)cc6Cl)O5)cc4)CC3)cc2)c1=O` (centres undefined) [ITRACONAZOLE], which MIC is on record?
A: Its MIC is over 100 µg/mL.

Q: With `OC(Cn1cncn1)(Cn1cncn1)c1ccc(F)cc1F` [FLUCONAZOLE] as the compound, how does the MIC read?
A: Its MIC is 100 µg/mL (≈ 327 µM).

test system: Nannizzia gypsea; experiment: Antifungal activity against Trichophyton gypseum; assay type: functional; conditions: not given

Q: Which MIC does the source give for `CCC(C)n1ncn(-c2ccc(N3CCN(c4ccc(OCC5COC(Cn6cncn6)(c6ccc(Cl)cc6Cl)O5)cc4)CC3)cc2)c1=O` (centres undefined) [ITRACONAZOLE] here?
A: Its MIC is 0.06 µg/mL (≈ 0.085 µM).

Q: Which MIC does the source give for `OC(Cn1cncn1)(Cn1cncn1)c1ccc(F)cc1F` [FLUCONAZOLE] here?
A: Its MIC is 12.5 µg/mL (≈ 40.8 µM).

test system: not listed separately; experiment: Antioxidant activity assessed as AAPH scavenging activity by measuring residual fluorescence at 10 uM measured at 1 min interval for 30 mins by ORAC fluorescein assay relative to control; assay type: functional; conditions: not given
Outline: (§2)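 ORAC-FL assay with fluorescein as the probe and AAPH as the peroxyl radical generator. The loss of fluorescence over time was followed, and the result is given as % fluorescence restored at 10 and 50 µM. Each value is the mean of two independent experiments.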

Q: Which Activity does the source give for `Nc1c(C(F)(F)F)n[nH]c1-c1ccccc1` here?
A: Its Activity is 63.1% and 59.7%.

Q: With `Nc1c(C(F)(F)F)n[nH]c1-c1cccs1` as the compound, how does the Activity read?
A: The Activity was 52.5% and 52.6%.

test system: Trichophyton violaceum; experiment: Antifungal activity against Trichophyton violaceum; assay type: functional; conditions: not given

Q: With `CCC(C)n1ncn(-c2ccc(N3CCN(c4ccc(OCC5COC(Cn6cncn6)(c6ccc(Cl)cc6Cl)O5)cc4)CC3)cc2)c1=O` (centres undefined) [ITRACONAZOLE] as the compound, how does the MIC read?
A: Its MIC is 0.19 µg/mL (≈ 0.269 µM).

Q: With `OC(Cn1cncn1)(Cn1cncn1)c1ccc(F)cc1F` [FLUCONAZOLE] as the compound, how does the MIC read?
A: Its MIC is 100 µg/mL (≈ 327 µM).

test system: Candida albicans; experiment: Antifungal activity against Candida albicans; assay type: functional; conditions: not given

Q: Which MIC does the source give for `CCC(C)n1ncn(-c2ccc(N3CCN(c4ccc(OCC5COC(Cn6cncn6)(c6ccc(Cl)cc6Cl)O5)cc4)CC3)cc2)c1=O` (centres undefined) [ITRACONAZOLE] here?
A: Its MIC is over 100 µg/mL.

Q: For `OC(Cn1cncn1)(Cn1cncn1)c1ccc(F)cc1F` [FLUCONAZOLE], which MIC is on record?
A: The MIC was over 100 µg/mL.

test system: Mycobacterium tuberculosis; experiment: Antitubercular activity against Mycobacterium tuberculosis H37Rv; assay type: functional; conditions: not given
Outline: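 Mycobacterium tuberculosis strain H37Rv; minimum inhibitory concentration (MIC) taken as the lowest level needed to inhibit bacterial growth; isoniazid and pyrazinamide served as reference drugs.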

Q: For `NNC(=O)c1ccncc1` [ISONIAZID], which MIC is on record?
A: Its MIC is 0.15 µg/mL (≈ 1.09 µM).

Q: For `NC(=O)c1cnccn1` [PYRAZINAMIDE], which MIC is on record?
A: The MIC was 12.5 µg/mL (≈ 102 µM).

test system: not listed separately; experiment: Selectivity index, ratio of IC50 for HDF cells to IC50 for human HeLa cells; assay type: toxicity; conditions: HDF cells versus HeLa cells, read-out: Ratio IC50

Q: With `CC[C@@]1(O)C(=O)OCc2c1cc1n(c2=O)Cc2cc3ccccc3nc2-1` [CAMPTOTHECIN] as the compound, how does the selectivity ratio read?
A: The selectivity ratio was 3.24.

test system: HeLa; experiment: Cytotoxicity against human HeLa cells; assay type: functional, cell-based; conditions: not given

Q: For `Nc1c(C(F)(F)F)n[nH]c1-c1ccccc1`, which Activity is on record?
A: The Activity was “Dose-dependent effect”.

same assay, conditions: Homo sapiens, HeLa; read-out: IC50

Q: With `COc1cccc2c1C(=O)c1c(O)c3c(c(O)c1C2=O)C[C@@](O)(C(=O)CO)C[C@@H]3O[C@H]1C[C@H](N)[C@H](O)[C@H](C)O1` [DOXORUBICIN] as the compound, how does the IC50 read?
A: The IC50 was 4.25 µM.

Q: With `CC[C@@]1(O)C(=O)OCc2c1cc1n(c2=O)Cc2cc3ccccc3nc2-1` [CAMPTOTHECIN] as the compound, how does the IC50 read?
A: The IC50 was 1.66 µM.

test system: NHDF; experiment: Cytotoxicity against HDF cells; assay type: cell-based, Homo sapiens; conditions: Homo sapiens, NHDF; read-out: IC50

Q: With `COc1cccc2c1C(=O)c1c(O)c3c(c(O)c1C2=O)C[C@@](O)(C(=O)CO)C[C@@H]3O[C@H]1C[C@H](N)[C@H](O)[C@H](C)O1` [DOXORUBICIN] as the compound, how does the IC50 read?
A: Its IC50 is 2.72 µM.

Q: For `CC[C@@]1(O)C(=O)OCc2c1cc1n(c2=O)Cc2cc3ccccc3nc2-1` [CAMPTOTHECIN], which IC50 is on record?
A: The IC50 was 5.38 µM.

test system: not listed separately; experiment: Antioxidant activity assessed as trolox equivalent of ABTS radical scavenging activity measured after 1 hr by UV-vis spectrophotometric method; assay type: functional; conditions: not given; outline: as §1

Q: Which Activity does the source give for `Nc1c(C(F)(F)F)n[nH]c1-c1ccccc1` here?
A: Its Activity is 0.58 equiv and 1.35 equiv.

Q: For `Nc1c(C(F)(F)F)n[nH]c1-c1cccs1`, which Activity is on record?
A: The Activity was 1.22 equiv and 1.1 equiv.

Q: With `Cn1nc(C(F)(F)F)c(N)c1-c1ccco1` as the compound, how does the Activity read?
A: Its Activity is 0.04 equiv.

Q: With `Cc1c(C)c2c(c(C)c1O)CCC(C)(C(=O)O)O2` (centres undefined) [TROLOX] as the compound, how does the Activity read?
A: The Activity was 1 equiv.

test system: not listed separately; experiment: Antioxidant activity assessed as AAPH scavenging activity by measuring residual fluorescence at 50 uM measured at 1 min interval for 30 mins by ORAC fluorescein assay relative to control; assay type: functional; conditions: not given; outline: as §2

Q: With `Nc1c(C(F)(F)F)n[nH]c1-c1ccccc1` as the compound, how does the Activity read?
A: Its Activity is 60.2% and 62.8%.

Q: Which Activity does the source give for `Nc1c(C(F)(F)F)n[nH]c1-c1cccs1` here?
A: The Activity was 14% and 21.8%.

From ChEMBL document CHEMBL4765448, “Multiple biological active 4-aminopyrazoles containing trifluoromethyl and their 4-nitroso-precursors: Synthesis and evaluation” (Eur J Med Chem, 2020)
